Experimental data: ChEMBL document CHEMBL1132229, “3,7-Disubstituted-1,2,3,4-tetrahydroisoquinolines display remarkable potency and selectivity as inhibitors of phenylethanolamine N-methyltransferase versus the alpha2-adrenoceptor” (J Med Chem, 1999)

Legend:
[1] = target: T1, Phenylethanolamine N-methyltransferase (Bos taurus, UniProt P10938); experiment: Inhibition of bovine adrenal Phenylethanolamine N-Methyltransferase
T1 sequence (P10938 whole entry): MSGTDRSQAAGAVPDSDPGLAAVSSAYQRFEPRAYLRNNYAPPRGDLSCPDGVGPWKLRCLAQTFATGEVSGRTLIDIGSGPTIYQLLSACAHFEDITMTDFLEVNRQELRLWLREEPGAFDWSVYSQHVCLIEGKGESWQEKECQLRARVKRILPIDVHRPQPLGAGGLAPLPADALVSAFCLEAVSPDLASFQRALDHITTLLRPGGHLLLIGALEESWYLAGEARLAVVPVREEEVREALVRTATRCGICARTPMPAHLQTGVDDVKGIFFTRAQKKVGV

[2] = Relative affinity for PNMT and alpha2 adrenergic receptors
[3] = target: T2, Adrenergic receptor alpha-2 (Rattus norvegicus, UniProt P22086+P19328+P22909); experiment: Displacement of [3H]clonidine from Alpha-2 adrenergic receptor of rat cortical membranes; type: cell membranes, Membrane
T2 sequence (P22086 whole entry): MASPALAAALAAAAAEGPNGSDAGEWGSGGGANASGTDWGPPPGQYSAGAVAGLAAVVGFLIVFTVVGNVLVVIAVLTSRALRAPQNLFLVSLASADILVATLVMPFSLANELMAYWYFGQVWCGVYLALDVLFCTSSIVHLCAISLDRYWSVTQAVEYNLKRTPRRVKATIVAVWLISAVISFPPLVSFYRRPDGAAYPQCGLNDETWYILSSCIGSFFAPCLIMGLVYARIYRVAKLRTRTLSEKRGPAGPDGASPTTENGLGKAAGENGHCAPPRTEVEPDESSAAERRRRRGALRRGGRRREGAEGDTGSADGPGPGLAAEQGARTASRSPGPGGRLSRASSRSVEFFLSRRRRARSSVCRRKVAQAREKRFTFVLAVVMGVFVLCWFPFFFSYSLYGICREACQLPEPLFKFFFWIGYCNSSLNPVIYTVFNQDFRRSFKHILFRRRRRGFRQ
T2 sequence (P19328 whole entry): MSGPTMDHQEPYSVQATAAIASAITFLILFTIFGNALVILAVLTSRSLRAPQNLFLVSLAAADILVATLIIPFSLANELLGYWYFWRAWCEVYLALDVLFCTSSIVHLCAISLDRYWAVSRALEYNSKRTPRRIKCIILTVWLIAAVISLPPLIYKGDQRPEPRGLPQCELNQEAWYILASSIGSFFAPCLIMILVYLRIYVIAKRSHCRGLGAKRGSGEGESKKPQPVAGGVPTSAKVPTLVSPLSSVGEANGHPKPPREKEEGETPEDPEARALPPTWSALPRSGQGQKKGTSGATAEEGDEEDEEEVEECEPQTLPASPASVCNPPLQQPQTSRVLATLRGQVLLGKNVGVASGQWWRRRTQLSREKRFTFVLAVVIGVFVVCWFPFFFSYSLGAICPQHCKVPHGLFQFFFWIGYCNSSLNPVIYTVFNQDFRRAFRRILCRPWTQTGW
T2 sequence (P22909 whole entry): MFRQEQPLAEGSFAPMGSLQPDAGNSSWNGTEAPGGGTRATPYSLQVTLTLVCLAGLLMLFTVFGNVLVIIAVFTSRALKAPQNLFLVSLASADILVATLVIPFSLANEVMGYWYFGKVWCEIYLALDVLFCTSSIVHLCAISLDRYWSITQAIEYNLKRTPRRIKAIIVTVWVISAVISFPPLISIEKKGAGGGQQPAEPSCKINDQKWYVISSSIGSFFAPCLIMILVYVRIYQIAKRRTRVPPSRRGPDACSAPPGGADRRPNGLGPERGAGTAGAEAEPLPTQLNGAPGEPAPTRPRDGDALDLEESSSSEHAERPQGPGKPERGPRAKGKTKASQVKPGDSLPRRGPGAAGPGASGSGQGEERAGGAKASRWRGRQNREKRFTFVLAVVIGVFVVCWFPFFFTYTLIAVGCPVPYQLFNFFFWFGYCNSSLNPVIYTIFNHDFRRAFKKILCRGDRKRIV
Summary of the method: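 Male Sprague-Dawley rat cortex homogenized in ice-cold 50 mM Tris/HCl (pH 7.7 at 25 °C), washed by three 50000g spins, resuspended at 200 volumes. [3H]clonidine 4.0 nM final; 25 °C, 30 min; terminated by vacuum filtration on GF/B filters and scintillation counting. Nonspecific binding with 2 μM phentolamine.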

[4] = target: Adrenergic receptor alpha-2 (Rattus norvegicus) (UniProt P22086+P19328+P22909); experiment: Stereo selectivity ratio for alpha-2(-)/(+) activities
[5] = target: T3, Phenylethanolamine N-methyltransferase (Bos taurus) (UniProt P10938); experiment: Stereo selectivity ratio for PNMT(-)/(+ ) activities
T3 sequence (whole entry): T1 sequence (P10938 whole entry)

[6] = target: T1, Phenylethanolamine N-methyltransferase; experiment: In vitro inhibitory activity against bovine adrenal phenylethanolamine N-methyl transferase
[7] = target: T2, Adrenergic receptor alpha-2; experiment: In vitro binding affinity towards cortical membranes of male Sprague-Dawley rats alpha-2 adrenergic receptor by replacing [3H]clonidine
Summary of the method: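 Rat cortex (male Sprague-Dawley) homogenised in ice-cold 50 mM Tris/HCl pH 7.7, washed by three 50000g spins. Tissue incubated with 4.0 nM [3H]clonidine (final) and drug at five concentrations over a 16-fold range, 25 °C for 30 min. Bound ligand collected by vacuum filtration on GF/B filters and counted. Nonspecific binding set with 2 μM phentolamine. Quadruplicate. IC50 from log-probit analysis; Ki = IC50/(1+[clonidine]/KD).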

[8] = target: T1, Phenylethanolamine N-methyltransferase; experiment: In vitro inhibitory activity against bovine adrenal Phenylethanolamine N-Methyltransferase (for +- stereoisomer)

Compound	Ki [1] [µM]	Selectivity [2]	other results
COCC1Cc2ccccc2CN1 (centres undefined)	9.2	0.3	
C[C@H]1Cc2ccc([N+](=O)[O-])cc2CN1	0.25		
COC(=O)C1Cc2ccccc2CN1 (centres undefined)			Ki [3]: 11 µM
NC(=O)C1Cc2ccccc2CN1 (centres undefined)			Ki [3]: 250 µM
C[C@@H]1Cc2ccc([N+](=O)[O-])cc2CN1	1.3	41	Ratio [4]: 2.8; Ratio [5]: 5.2
CC1Cc2ccc([N+](=O)[O-])cc2CN1 (centres undefined)	0.49	63	Ki [3]: 31 µM
O=C(O)C1Cc2ccccc2CN1 (centres undefined)			Ki [6]: > 2000 µM
CCC1Cc2ccccc2CN1 (centres undefined)			Ki [7]: 0.66 µM

Continued, in another order:

Ki [1] [µM]	Selectivity [2]	Compound	other results
0.9		O=[N+]([O-])c1ccc2c(c1)CN[C@H](CO)C2	
0.29		O=[N+]([O-])c1ccc2c(c1)CNC(CO)C2 (centres undefined)	
0.34	4100	NS(=O)(=O)c1ccc2c(c1)CNC(CO)C2 (centres undefined)	
0.56	7.9	OC[C@H]1Cc2ccccc2CN1	Ratio [4]: 3.9; Ratio [5]: 27
15	1.1	OC[C@@H]1Cc2ccccc2CN1	
0.64	1000	CS(=O)(=O)c1ccc2c(c1)CNC(CO)C2 (centres undefined)	
0.24		O=[N+]([O-])c1ccc2c(c1)CN[C@@H](CO)C2	
	6	OCC1Cc2ccccc2CN1 (centres undefined)	Ki [8]: 1.1 µM
